This is an account of results in ChEMBL document CHEMBL2331499, “N2-Trimethylacetyl substituted and unsubstituted-N4-phenylsubstituted-6-(2-pyridin-2-ylethyl)-7H-pyrrolo[2,3-d]pyrimidine-2,4-diamines: design, cellular receptor tyrosine kinase inhibitory activities and in vivo evaluation as antiangiogenic, antimetastatic and antitumor agents” (Bioorg Med Chem, 2013).

Structures are written as SMILES. Activity calls are given as the source filed them. No cut-off for these calls is given here.

The target of series [1] is T1, Vascular endothelial growth factor receptor 2 (Homo sapiens, UniProt P35968). It is filed as cell-based, U-251.
T1 sequence (P35968 whole entry): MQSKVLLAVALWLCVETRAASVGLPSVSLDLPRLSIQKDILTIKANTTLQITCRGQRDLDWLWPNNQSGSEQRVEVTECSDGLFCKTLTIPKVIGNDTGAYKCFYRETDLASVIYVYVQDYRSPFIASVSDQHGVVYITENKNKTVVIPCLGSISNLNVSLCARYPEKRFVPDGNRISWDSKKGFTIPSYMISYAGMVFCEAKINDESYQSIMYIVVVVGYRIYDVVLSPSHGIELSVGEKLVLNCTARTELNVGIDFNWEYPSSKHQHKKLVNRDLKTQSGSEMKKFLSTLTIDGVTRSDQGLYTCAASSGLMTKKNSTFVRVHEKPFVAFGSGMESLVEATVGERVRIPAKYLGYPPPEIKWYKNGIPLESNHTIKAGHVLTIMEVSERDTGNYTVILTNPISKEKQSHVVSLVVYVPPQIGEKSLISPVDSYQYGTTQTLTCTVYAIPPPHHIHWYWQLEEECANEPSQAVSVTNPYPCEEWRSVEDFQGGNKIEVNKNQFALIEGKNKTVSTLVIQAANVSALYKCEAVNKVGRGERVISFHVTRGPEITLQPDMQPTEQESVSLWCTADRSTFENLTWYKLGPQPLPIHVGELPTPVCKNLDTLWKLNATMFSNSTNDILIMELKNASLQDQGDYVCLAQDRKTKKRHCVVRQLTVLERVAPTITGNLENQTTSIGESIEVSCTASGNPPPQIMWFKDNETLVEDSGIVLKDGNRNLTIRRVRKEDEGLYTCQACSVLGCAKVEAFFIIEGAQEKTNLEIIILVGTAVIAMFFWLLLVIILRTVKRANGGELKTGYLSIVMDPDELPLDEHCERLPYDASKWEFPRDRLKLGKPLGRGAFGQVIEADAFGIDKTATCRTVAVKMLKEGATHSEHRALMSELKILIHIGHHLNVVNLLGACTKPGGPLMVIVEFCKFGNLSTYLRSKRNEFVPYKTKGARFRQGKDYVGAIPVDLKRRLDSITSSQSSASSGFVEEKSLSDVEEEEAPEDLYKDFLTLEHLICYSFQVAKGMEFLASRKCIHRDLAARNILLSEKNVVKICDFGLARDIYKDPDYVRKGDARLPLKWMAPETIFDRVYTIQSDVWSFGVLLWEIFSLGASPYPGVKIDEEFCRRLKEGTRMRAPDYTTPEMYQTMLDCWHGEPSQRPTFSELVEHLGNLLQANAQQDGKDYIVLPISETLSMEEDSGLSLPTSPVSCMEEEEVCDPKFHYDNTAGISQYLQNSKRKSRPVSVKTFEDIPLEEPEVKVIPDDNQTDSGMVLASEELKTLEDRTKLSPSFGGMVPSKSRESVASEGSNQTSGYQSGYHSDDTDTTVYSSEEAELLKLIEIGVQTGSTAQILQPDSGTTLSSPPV
Series [2] has as its target T2, Vascular endothelial growth factor receptor 1 (Homo sapiens, UniProt P17948). Briefly: Inhibition of VEGF-induced VEGFR1 phosphorylation in human A498 cells overexpressing Flt-1 pretreated for 60 mins prior to VEGF addition measured after 10 mins by phosphotyrosine ELISA cytoblot analysis. It is filed as cell-based. A general note: ELISA stands for enzyme-linked immunosorbent assay.

Series [3] has as its target Platelet-derived growth factor receptor beta (Homo sapiens, UniProt P09619). Description: Inhibition of PDGF-BB-induced PDGFR beta phosphorylation in human SF539 cells overexpressing PDGFR beta pretreated for 60 mins prior to PDGF-BB addition measured after 10 mins by phosphotyrosine ELISA cytoblot analysis. It is filed as cell-based, SF-539.
For series [4], the target named is Epidermal growth factor receptor (Homo sapiens, UniProt P00533). The class given is cell-based, A-431.
Epidermal growth factor receptor, sequence (P00533 whole entry): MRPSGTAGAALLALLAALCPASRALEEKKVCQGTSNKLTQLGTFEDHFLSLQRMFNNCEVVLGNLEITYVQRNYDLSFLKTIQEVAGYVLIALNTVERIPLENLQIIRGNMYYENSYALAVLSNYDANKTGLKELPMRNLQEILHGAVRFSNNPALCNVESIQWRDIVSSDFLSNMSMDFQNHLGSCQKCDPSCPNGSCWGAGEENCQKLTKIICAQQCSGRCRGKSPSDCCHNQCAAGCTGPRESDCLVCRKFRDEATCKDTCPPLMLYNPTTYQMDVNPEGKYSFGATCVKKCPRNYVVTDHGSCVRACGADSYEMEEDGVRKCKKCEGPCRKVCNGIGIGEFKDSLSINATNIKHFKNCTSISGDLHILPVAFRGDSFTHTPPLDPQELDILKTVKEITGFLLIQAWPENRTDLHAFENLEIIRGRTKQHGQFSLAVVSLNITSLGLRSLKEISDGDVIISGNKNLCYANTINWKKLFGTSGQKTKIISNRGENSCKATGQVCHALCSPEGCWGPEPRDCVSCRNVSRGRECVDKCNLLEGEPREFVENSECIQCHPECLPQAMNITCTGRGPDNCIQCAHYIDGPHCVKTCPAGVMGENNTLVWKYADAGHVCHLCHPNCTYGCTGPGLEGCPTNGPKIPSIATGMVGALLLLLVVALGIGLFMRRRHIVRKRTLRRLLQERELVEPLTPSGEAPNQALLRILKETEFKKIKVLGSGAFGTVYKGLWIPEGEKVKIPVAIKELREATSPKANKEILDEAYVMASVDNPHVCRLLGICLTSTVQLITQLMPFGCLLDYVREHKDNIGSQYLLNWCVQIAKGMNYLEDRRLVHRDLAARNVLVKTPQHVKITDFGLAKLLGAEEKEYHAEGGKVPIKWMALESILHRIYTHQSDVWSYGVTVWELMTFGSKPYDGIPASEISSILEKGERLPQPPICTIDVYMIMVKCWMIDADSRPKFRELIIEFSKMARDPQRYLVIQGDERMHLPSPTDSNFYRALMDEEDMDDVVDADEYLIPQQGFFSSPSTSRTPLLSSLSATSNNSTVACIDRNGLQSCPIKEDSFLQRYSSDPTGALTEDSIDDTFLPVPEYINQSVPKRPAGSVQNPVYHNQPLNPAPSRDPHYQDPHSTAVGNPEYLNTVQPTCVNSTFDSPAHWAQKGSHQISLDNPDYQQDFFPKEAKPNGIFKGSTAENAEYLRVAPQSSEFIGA
Series [5] relates to A-431. Briefly: Cytotoxicity against human A431 cells overexpressing EGFR assessed as inhibition of cell proliferation treated for 12 hrs measured after 36 hrs by CYQUANT dye based assay. The class given is functional.
The test system of series [6] is Chorioallantoic membrane. Description: Inhibition of VEGF165/bFGF-induced angiogenesis in chicken chorioallantoic membrane assessed a s decrease in number of vessels formed treated 8 hrs after VEGF/bFGF addition measured after 48 hrs by dissecting microscopic analysis. It is filed as functional. The conditions noted are these: Gallus gallus.
Series [7] deals with T2, Vascular endothelial growth factor receptor 1. Briefly: Ratio of compound IC50 to CB676475 IC50 for VEGF-induced VEGFR1 phosphorylation in human A498 cells overexpressing Flt-1 by phosphotyrosine ELISA cytoblot analysis. The class given is cell-based. An outline of the steps: (§1)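 Cells at 60–75% confluence serum-starved 18 h, then pretreated 60 min with serial compound dilutions starting at 10 before growth factor stimulation. Cells fixed 30 min at 60 °C, then 70% ethanol 30 min, blocked with 1% BSA in TBS 1 h, HRP-anti-phosphotyrosine overnight, luminol ELISA substrate; light emission imaged.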

Series [8] addresses T1, Vascular endothelial growth factor receptor 2. Briefly: Ratio of compound IC50 to semaxanib IC50 for VEGF-induced VEGFR2 phosphorylation in human U251 cells overexpressing Flk-1 by phosphotyrosine ELISA cytoblot analysis. The class given is cell-based. The conditions noted are these: U-251. An outline of the steps:
as §1

For series [9], the system named is Chorioallantoic membrane. Description: Ratio of compound IC50 to semaxanib IC50 for VEGF165/bFGF-induced angiogenesis in chicken chorioallantoic membrane by dissecting microscopic analysis. It is filed as functional. The conditions noted are these: Gallus gallus.
The test system of series [10] is B16-F10. Description: Antitumor activity against GFP-tagged mouse B16F10 cells isografted into syngeneic athymic Ncr nu/nu mouse assessed as decrease in tumor volume at 10 mg/kg, ip administered twice weekly starting from day 8 post-tumor inoculation. It is filed as functional, organism-based. The arrangement: dose 10 mg/kg. In a few lines:
(§2)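 Mice bearing subcutaneous GFP-tagged B16-F10 tumors; treatment began once most tumors were caliper-measurable (day 8) after random sorting into groups. Dosing 10 mg/kg IP every Monday AM and Thursday PM; sham animals received water. Tumor length, width and depth measured Mon/Wed/Fri; volume = L×W×D; growth rate by linear regression. n = 7–10.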

Series [11] has as its system B16-F10. Briefly: Antitumor activity against GFP-tagged mouse B16F10 cells isografted into syngeneic athymic Ncr nu/nu mouse assessed as decrease in tumor growth rate at 10 mg/kg, ip administered twice weekly starting from day 8 post-tumor inoculation. The class given is functional, organism-based. The arrangement: dose 10 mg/kg. In a few lines:
as §2

The test system of series [12] is B16-F10. Briefly: Antimetastatic activity against GFP-tagged mouse B16F10 cells isografted into syngeneic athymic Ncr nu/nu mouse assessed as decrease in number of B16F10 lung metastases at 10 mg/kg, ip administered twice weekly starting from day 8 post-tumor inoculation by hematoxylin-eosin staining. The class given is functional, organism-based. Set-up: dose 10 mg/kg.

For series [13], the system named is B16-F10. Briefly: Antiangiogenic activity against GFP-tagged mouse B16F10 cells isografted into syngeneic athymic Ncr nu/nu mouse assessed as decrease in vascular density at 10 mg/kg, ip administered twice weekly starting from day 8 post-tumor inoculation. The class given is functional, organism-based. The arrangement: dose 10 mg/kg.
Series [14] relates to A-431. Briefly: Ratio of cisplatin IC50 to compound IC50 for human A431 cells overexpressing EGFR by CYQUANT dye based assay.
The test system of series [15] is B16-F10. Description: Antiangiogenic activity against GFP-tagged mouse B16F10 cells isografted into syngeneic athymic Ncr nu/nu mouse assessed as decrease in vascular density at […], ip administered twice weekly starting from day 8 post-tumor inoculation. The class given is functional, organism-based.
Series [16] relates to B16-F10. Description: Antimetastatic activity against GFP-tagged mouse B16F10 cells isografted into syngeneic athymic Ncr nu/nu mouse assessed as decrease in number of B16F10 lung metastases at […], ip administered twice weekly starting from day 8 post-tumor inoculation by hematoxylin-eosin staining. It is filed as functional, organism-based.
Series [17] relates to Chorioallantoic membrane. Description: Ratio of semaxanib IC50 to compound IC50 for VEGF165/bFGF-induced angiogenesis in chicken chorioallantoic membrane by dissecting microscopic analysis. The class given is functional. The conditions noted are these: Gallus gallus.
The subject of series [18] is B16-F10. Description: Antitumor activity against GFP-tagged mouse B16F10 cells isografted into syngeneic athymic Ncr nu/nu mouse assessed as decrease in tumor growth rate at […], ip administered twice weekly starting from day 8 post-tumor inoculation. The class given is functional, organism-based.
In series [19] the test system is Mus musculus. Description: Toxicity in Ncr nu/nu mouse assessed as body weight loss at 7.5 to 10 mg/kg, ip administered twice weekly measured for 6 weeks by whole animal toxicity assay. It is filed as organism-based. The arrangement: dose 7.5-10 mg/kg, route intraperitoneal. The conditions noted are these: in vivo, 1008 h.
The subject of series [20] is Mus musculus. Briefly: Toxicity in Ncr nu/nu mouse assessed as body weight loss at […], ip administered twice weekly measured for 6 weeks by whole animal toxicity assay. The conditions noted are these: in vivo, 1008 h. It is filed as organism-based.
Series [21] deals with Mus musculus. Briefly: Toxicity in Ncr nu/nu mouse assessed as body weight loss at 15 to 20 mg/kg, ip administered twice weekly measured for 6 weeks by whole animal toxicity assay. It is filed as organism-based. As to conditions: in vivo, 1008 h. The arrangement: dose 15-20 mg/kg, route intraperitoneal.
Series [22] relates to B16-F10. Description: Antitumor activity against GFP-tagged mouse B16F10 cells isografted into syngeneic athymic Ncr nu/nu mouse assessed as decrease in tumor volume at […], ip administered twice weekly starting from day 8 post-tumor inoculation. It is filed as functional, organism-based.
Series [23] in a line: Toxicity in ip dosed Ncr nu/nu mouse assessed as maximum tolerated dose administered twice weekly by whole animal toxicity assay. It is filed as organism-based. The conditions noted are these: in vivo.

T2 sequence (P17948 whole entry): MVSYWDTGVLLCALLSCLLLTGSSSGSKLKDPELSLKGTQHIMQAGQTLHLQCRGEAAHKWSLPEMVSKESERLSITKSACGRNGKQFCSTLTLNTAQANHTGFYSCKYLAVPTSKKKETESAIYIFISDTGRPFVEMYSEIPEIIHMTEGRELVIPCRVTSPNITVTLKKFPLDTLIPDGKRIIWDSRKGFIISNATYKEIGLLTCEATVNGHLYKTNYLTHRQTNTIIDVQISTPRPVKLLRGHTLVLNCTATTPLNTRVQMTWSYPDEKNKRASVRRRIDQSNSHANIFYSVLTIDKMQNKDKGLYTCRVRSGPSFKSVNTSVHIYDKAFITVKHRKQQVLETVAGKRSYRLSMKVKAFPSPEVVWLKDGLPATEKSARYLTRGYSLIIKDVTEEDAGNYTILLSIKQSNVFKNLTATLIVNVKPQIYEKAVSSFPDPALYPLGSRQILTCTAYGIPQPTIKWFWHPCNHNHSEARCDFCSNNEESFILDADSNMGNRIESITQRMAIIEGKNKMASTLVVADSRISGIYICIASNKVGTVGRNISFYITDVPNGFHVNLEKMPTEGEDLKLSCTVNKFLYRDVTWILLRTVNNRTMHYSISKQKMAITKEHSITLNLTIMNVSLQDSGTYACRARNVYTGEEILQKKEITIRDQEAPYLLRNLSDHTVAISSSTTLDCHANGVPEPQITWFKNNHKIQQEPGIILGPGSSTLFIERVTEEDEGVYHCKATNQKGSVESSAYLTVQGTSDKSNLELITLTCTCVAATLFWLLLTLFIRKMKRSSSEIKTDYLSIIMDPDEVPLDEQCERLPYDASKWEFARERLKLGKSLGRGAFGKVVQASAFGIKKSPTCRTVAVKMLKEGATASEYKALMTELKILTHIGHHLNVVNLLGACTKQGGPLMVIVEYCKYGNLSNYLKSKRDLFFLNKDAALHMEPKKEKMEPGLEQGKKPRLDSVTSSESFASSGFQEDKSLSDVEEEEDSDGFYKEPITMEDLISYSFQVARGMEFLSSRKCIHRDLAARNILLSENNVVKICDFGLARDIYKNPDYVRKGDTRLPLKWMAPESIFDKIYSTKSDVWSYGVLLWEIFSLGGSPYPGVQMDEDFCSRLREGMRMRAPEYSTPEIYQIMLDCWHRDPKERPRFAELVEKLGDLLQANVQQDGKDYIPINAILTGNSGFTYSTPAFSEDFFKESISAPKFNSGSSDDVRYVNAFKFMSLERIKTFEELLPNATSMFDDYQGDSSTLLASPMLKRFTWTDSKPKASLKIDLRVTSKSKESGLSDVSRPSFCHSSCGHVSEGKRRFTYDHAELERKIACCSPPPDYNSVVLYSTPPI
Platelet-derived growth factor receptor beta, sequence (P09619 whole entry): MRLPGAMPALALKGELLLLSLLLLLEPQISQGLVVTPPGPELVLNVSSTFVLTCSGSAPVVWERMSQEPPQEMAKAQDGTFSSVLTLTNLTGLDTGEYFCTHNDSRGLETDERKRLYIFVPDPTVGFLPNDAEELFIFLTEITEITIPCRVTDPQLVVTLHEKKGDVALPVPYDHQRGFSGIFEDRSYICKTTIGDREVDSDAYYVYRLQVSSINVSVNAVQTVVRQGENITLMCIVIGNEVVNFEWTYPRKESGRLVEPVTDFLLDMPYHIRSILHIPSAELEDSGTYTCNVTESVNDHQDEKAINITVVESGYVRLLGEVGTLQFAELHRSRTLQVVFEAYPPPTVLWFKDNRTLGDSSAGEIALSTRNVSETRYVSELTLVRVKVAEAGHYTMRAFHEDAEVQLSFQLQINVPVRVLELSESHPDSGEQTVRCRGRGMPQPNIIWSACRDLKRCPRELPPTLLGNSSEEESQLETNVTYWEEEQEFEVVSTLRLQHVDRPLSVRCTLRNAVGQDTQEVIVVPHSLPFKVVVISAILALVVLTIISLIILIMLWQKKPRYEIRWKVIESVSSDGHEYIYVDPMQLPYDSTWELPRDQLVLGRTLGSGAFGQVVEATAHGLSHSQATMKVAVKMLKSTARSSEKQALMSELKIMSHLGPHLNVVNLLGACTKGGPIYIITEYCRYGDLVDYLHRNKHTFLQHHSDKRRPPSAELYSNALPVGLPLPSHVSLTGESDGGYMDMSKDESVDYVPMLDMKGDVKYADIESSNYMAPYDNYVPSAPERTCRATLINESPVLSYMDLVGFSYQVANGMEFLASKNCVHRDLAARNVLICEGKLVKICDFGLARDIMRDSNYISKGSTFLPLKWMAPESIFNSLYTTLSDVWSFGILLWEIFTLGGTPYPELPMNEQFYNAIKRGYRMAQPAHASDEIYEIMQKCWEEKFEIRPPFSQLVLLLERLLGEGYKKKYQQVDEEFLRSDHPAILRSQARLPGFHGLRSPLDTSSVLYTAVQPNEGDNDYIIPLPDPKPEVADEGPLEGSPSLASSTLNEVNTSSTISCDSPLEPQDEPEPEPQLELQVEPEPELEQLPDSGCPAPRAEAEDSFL

By IC50 is commonly meant the concentration at which inhibition is half-maximal. In the case of `C#Cc1cccc(Nc2nc(NC(=O)C(C)(C)C)nc3[nH]c(CCc4ccccn4)cc23)c1`, the half-inhibitory concentration (IC50) in [1] was 126 µM; in series [2], 156 µM; in [3], 430 µM; in series [4], over 200 µM; in the series on A-431 [5], 29.9 µM; in the series with Chorioallantoic membrane [6], 3.2 µM. In [7], the Ratio IC50 was 5.

Turning to `CC(C)(C)C(=O)Nc1nc(Nc2cccc(C(F)(F)F)c2)c2cc(CCc3ccccn3)[nH]c2n1`, the half-maximal inhibitory concentration (IC50) in series [1] is 16.7 µM; in series [2], 130 µM; in [3], over 500 µM; in series [4], 12.8 µM; in the series with A-431 [5], 2.9 µM; with Chorioallantoic membrane [6] it was 1.6 µM. Besides, the results for the Ratio IC50 in [8] and in series [7] were 1.5 and 5, respectively.

For the molecule `Nc1nc(Nc2cccc(Br)c2)c2cc(CCc3ccccn3)[nH]c2n1`, the half-maximal inhibitory concentration (IC50) in series [1] was 49.9 µM; in series [2], over 50 µM; in [3] it was 13.4 µM; in the series on A-431 [5], 19.6 µM; in the series with Chorioallantoic membrane [6], 7.23 µM.

Take `CC(C)(C)C(=O)Nc1nc(Nc2ccc(F)c(Br)c2)c2cc(CCc3ccccn3)[nH]c2n1`: the IC50 is over 200 µM in series [1]; over 200 µM in [2]; 89.7 µM in series [3]; 5.4 µM in series [4]; 1 µM with A-431 [5]; 0.9 µM with Chorioallantoic membrane [6]. In addition, the Ratio IC50 in the series on Chorioallantoic membrane [9] is 10.

Turning to `Nc1nc(Nc2cccc(C(F)(F)F)c2)c2cc(CCc3ccccn3)[nH]c2n1`, the concentration for half-maximal inhibition (IC50) in series [1] was 16.7 µM; in series [2] it was over 200 µM; in [3], over 500 µM; in [4] it was 19.3 µM; in the series with A-431 [5], 3.4 µM; in the series with Chorioallantoic membrane [6], 1.09 µM. Moreover, the Ratio IC50 in series [8] was determined as 1.5.

As to `Nc1nc(Nc2ccc(F)c(Cl)c2)c2cc(CCc3ccccn3)[nH]c2n1`, the concentration for half-maximal inhibition (IC50) was over 200 µM in [1]; over 200 µM in series [2]; over 500 µM in series [3]; 111 µM in [4]; 27 µM in the series on A-431 [5]; 11.3 µM with Chorioallantoic membrane [6].

On to `Nc1nc(Nc2ccc(F)c(C(F)(F)F)c2)c2cc(CCc3ccccn3)[nH]c2n1`, for which the IC50 in [1] is 124 µM; in [2] it was over 200 µM; in [3], over 500 µM; in series [4] it was 15.6 µM; in the series with A-431 [5], 3.2 µM; in the series with Chorioallantoic membrane [6], 14 µM.

For `CN(Cc1cnc2nc(N)nc(N)c2n1)c1ccc(C(=O)N[C@@H](CCC(=O)O)C(=O)O)cc1`, the inhibition result in the series on B16-F10 [10], in the series with B16-F10 [11], in the series on B16-F10 [12] and in the series with B16-F10 [13] was “Active” throughout.

`CC(C)(C)C(=O)Nc1nc(Nc2ccc(F)c(Cl)c2)c2cc(CCc3ccccn3)[nH]c2n1`: the half-inhibitory concentration (IC50) in [1] was 89.3 µM; in series [2], over 200 µM; in series [3], over 500 µM; in [4] it was 16.3 µM; in the series on A-431 [5] it was 2.6 µM; with Chorioallantoic membrane [6], 2 µM.

With `C#Cc1cccc(Nc2nc(N)nc3[nH]c(CCc4ccccn4)cc23)c1`, the IC50 came out at 43.6 µM in [1]; 103 µM in [2]; 331 µM in series [3]; 19.9 µM in [4]; 0.9 µM in the series on A-431 [5]; 13.9 µM in the series on Chorioallantoic membrane [6]. Moreover, the “Ratio IC50” value in the series with A-431 [14] was 8; in [7], 5.

In the case of `CC(C)(C)C(=O)Nc1nc(Nc2ccc(F)c(C(F)(F)F)c2)c2cc(CCc3ccccn3)[nH]c2n1`, the IC50 in series [1] was 151 µM; in [2], 190 µM; in series [3] it was over 500 µM; in series [4], 26.9 µM; in the series with A-431 [5], 1.9 µM; in the series on Chorioallantoic membrane [6], 8.6 µM. Also, the Ratio IC50 in [7] is 5.

The MTD is the highest dose tested that stayed within the study's limit of toxicity. Take `Nc1nc(Nc2ccc(F)c(Br)c2)c2cc(CCc3ccccn3)[nH]c2n1`: the IC50 in [1] was 24.1 µM; in series [2], 93.6 µM; in series [3], over 500 µM; in series [4] it was 85.9 µM; with A-431 [5], 12.2 µM; in the series on Chorioallantoic membrane [6] it was 0.07 µM. For the same molecule, the inhibition result in the series on B16-F10 [15], in the series with B16-F10 [16], in the series with B16-F10 [18] and in the series on B16-F10 [22] was “Active” throughout. In addition, the figures for the Ratio IC50 (in the series with Chorioallantoic membrane [17]; in series [8]; in [7]) were 1.2, 2.4 and 5, respectively. Besides, the Activity result with Mus musculus [19] is reported as “Non-toxic”; in the series with Mus musculus [20], 1%; in the series on Mus musculus [21] it was “Toxic”. Moreover, in [23], the MTD was determined as 12.5 mg/kg.
